This data set is described as follows: Toxicity liver stage against HepG2, at 10uM. Conditions: human, HepG2-A16-CD81EGFP cells; read-out: INHIBITION
Format: cell-based. On the set-up: test concentration 10 uM, cell line HepG2-A16-CD81EGFP. Put shortly: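 Uninfected HepG2-A16-CD81EGFP cells, 3 × 10^3 per well, 1536-well, plated on prespotted compound at 10 μM final, parasite-free screening media added to match infected plates; puromycin 10 μM positive, DMSO 0.5% negative; run in parallel with 48 h PbLuc assay at 37 °C, 5% CO2; viability by CellTiter-Glo luminescence, normalized to controls.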
For `COCCCNC(=O)N1CCN(C(=O)c2nsc3ccc(C)cc23)CC1`, the cytotoxicity at 10 µM stood at 12.3%. On to `Cc1cc(NC(=O)NCCCSc2nncn2C)no1`, for which the cytotoxicity at 10 µM was 0.0537%. Take `CCOc1nn(CC)cc1-c1nnc(SCC)n1C`: the cytotoxicity at 10 µM stood at 1.81%. `Cc1cc(C(=O)N(CC(F)(F)F)C2CCOCC2)c(C)o1`: the cytotoxicity at 10 µM was -0.541%.

Regarding `COc1ccc(C(=O)COc2coc(CN3CCSCC3)cc2=O)cc1`, the cytotoxicity at 10 µM was determined as 8.13%. Consider `CCc1c(C)n(CC(=O)OC)c2nc3ccccc3n2c1=O`, for which the cytotoxicity at 10 µM was 1.44%. Under `CC1=Nc2c(c(=O)[nH]n2C2CCCC2)C(c2cccc(O)c2)S1` (stereo unspecified) stands 4.8%; under `CC(C)n1[nH]c(=O)c2c1NC(=O)CC2c1cccnc1` (stereo unspecified), -6.15%; under `CNc1nc2c(s1)C(c1c(Cl)cccc1Cl)CC(=O)N2` (stereo unspecified), -10.4%. Under `Cn1cc(N2CCC3(CCN(S(=O)(=O)C4CC4)C3)C2=O)cn1` (stereo unspecified) stands -2.45%. As for `CNC(=O)N1C[C@H]2CC[C@@]3(N=C(c4ccccc4)NC3=O)[C@H]2C1`, the cytotoxicity at 10 µM was -9.84%. `CC(C(=O)Nc1ccon1)n1ccc(C(F)(F)F)n1` (stereo unspecified): the cytotoxicity at 10 µM was 5.15%. For `Cc1ccccc1CNCc1cc(Cl)ccc1O`, the cytotoxicity at 10 µM is -5.9%. Under `Cc1cc(C(F)(F)F)nn1CC(C)C(=O)Nc1cccnc1` (stereo unspecified) stands 11.5%. As to `O=C1CC(c2ccc3c(c2)OCO3)c2snc(C(=O)O)c2N1` (stereo unspecified), the cytotoxicity at 10 µM came to 4.43%. Turning to `COCc1nc(N(C)C)ncc1C(=O)Nc1ccn(C)n1`, the cytotoxicity at 10 µM was -0.782%. Under `CNC(=O)CCc1cc(C2CCCCN2C(C)C)nc(C)n1` (stereo unspecified) stands -1.66%; under `CNc1ccc(C2CN(c3cc(C)ncn3)CCO2)nc1` (stereo unspecified), 7.14%. In the case of `O=S(=O)(CCc1ccccc1)Nc1cc(Cl)ccn1`, the cytotoxicity at 10 µM was -4.81%. As for `CS(=O)(=O)NCC1Cc2ccccc2O1` (stereo unspecified), the cytotoxicity at 10 µM was determined as 2.01%. Regarding `Cn1cc(C(=O)NCCc2ccc(OC3CCCC3)cc2)ccc1=O`, the cytotoxicity at 10 µM was -2.51%. `COC(CNC(=O)c1ccc[nH]1)c1cccc(Cl)c1` (stereo unspecified): the cytotoxicity at 10 µM was -0.23%. Under `O=C(c1ccc2nncn2c1)N1CCCC1c1noc(C2CC2)n1` (stereo unspecified) stands -7.11%; under `COc1cccc(C(=O)NS(=O)(=O)c2cncc(Br)c2)c1OC`, 0.684%.

For `Cc1cc(C)n(CC2CCCN2C(=O)c2ccc3[nH]cnc3c2)n1` (stereo unspecified), the cytotoxicity at 10 µM was 3.18%. For the compound `CC(NCc1cccnc1)c1cc2c(cc1Br)OCCO2` (stereo unspecified), the cytotoxicity at 10 µM amounted to 2.46%. Regarding `O=C(C[S+]([O-])Cc1cccc(Cl)c1)NC1CCCC1` (stereo unspecified), the cytotoxicity at 10 µM is 0.808%. On to `CC1(C)CN(CC(F)(F)F)CCN1CC(N)=O`, for which the cytotoxicity at 10 µM turned out to be 9.92%. `CN(C(=O)c1ccc[nH]1)C1CC(=O)N(Cc2ccccc2)C1=O` (stereo unspecified): the cytotoxicity at 10 µM is 8.02%. Take `O=C(CNC(=O)N(Cc1ccoc1)C1CCCCC1)N1CCCC1`: the cytotoxicity at 10 µM was -1.3%.

As for `Cc1cnn(C2CN(c3ncnc4[nH]ccc34)C2)c1`, the cytotoxicity at 10 µM amounted to 8%. For the compound `Cc1cc(C2CCCN(CC(=O)N3CCc4ccccc43)C2)n[nH]1` (stereo unspecified), the cytotoxicity at 10 µM amounted to 2.01%. Regarding `O=C(c1occc1CN1C(=O)Cc2ccccc21)N1CCCCCC1`, the cytotoxicity at 10 µM came to 4.52%. As for `Cc1ccc(NC(=O)N2CCCC(N(C)C)C2)c(Br)c1` (stereo unspecified), the cytotoxicity at 10 µM was -3.51%.

For the compound `CS(=O)(=O)c1ccc(NCCC2CCCO2)c(S(C)(=O)=O)c1` (stereo unspecified), the cytotoxicity at 10 µM is -4.27%.

As to `Cc1ccc(CNC(CN2CCN(C)CC2)c2ccccc2)cc1` (stereo unspecified), the cytotoxicity at 10 µM stood at 9.19%. For `Cc1ccc(NC(=O)NC(C)c2nc[nH]n2)cc1` (stereo unspecified), the cytotoxicity at 10 µM was -0.665%. Regarding `CC(C)(C)N1CCCN(C(=O)c2csc(S(N)(=O)=O)c2)CC1`, the cytotoxicity at 10 µM stood at 5.06%. On to `N#CCCN(CCC#N)C(=O)CN1CCCC1Cc1cccc(F)c1` (stereo unspecified), for which the cytotoxicity at 10 µM was -10.5%. Consider `Cc1cnn(CCC(=O)N2CCOC(c3nc(C(C)(C)C)n[nH]3)C2)c1` (stereo unspecified), for which the cytotoxicity at 10 µM was 5.17%. Under `Cc1ccc(C(=O)N(C)Cc2cc(Br)cs2)c(=O)[nH]1` stands -0.782%; under `CCc1nnc2n1CCN(C(=O)c1ccc3[nH]cnc3c1)C2`, -19.1%; under `COC(=O)NCC(=O)N1CCCC(c2ncc[nH]2)C1` (stereo unspecified), 2.42%. For `CCN(CC)S(=O)(=O)N1CCCC(c2nccn2Cc2cccnc2)C1` (stereo unspecified), the cytotoxicity at 10 µM worked out at 7.07%. `Cc1ccc2oc(CN3CCn4nc(CCC(=O)O)cc4C3)c(C)c2c1`: the cytotoxicity at 10 µM is -5.56%. Consider `C=C(C)CNC(=O)C1CCC(=O)N(C2CCCC2)C1` (stereo unspecified), for which the cytotoxicity at 10 µM is -3.4%. Turning to `CC(C(=O)N1CCN(CCOc2ccccc2)CC1)n1cc(Cl)cn1` (stereo unspecified), the cytotoxicity at 10 µM was 10.4%. Under `CC1(C)CC(CN2CCC3(CCC(=O)N(CCO)C3)CC2)CCO1` (stereo unspecified) stands 18%; under `Cn1ncc2c(NCC3CCS(=O)(=O)C3)nc(C3CCCC3)nc21` (stereo unspecified), -5.1%; under `COc1ccc(-n2cccn2)c(CN2CCOCC(CN(C)C)C2)c1` (stereo unspecified), -14.6%. Turning to `CCc1ccccc1C(=O)N1C[C@@H](CN2CCOCC2)[C@@H](CO)C1`, the cytotoxicity at 10 µM is -0.125%. Under `Cc1ccc(-c2ncc(C(=O)N3CCCN4CCC[C@H]4C3)c(O)n2)cc1` stands -8.04%; under `O=C(O)C1(n2cccn2)CCN(c2nc(-c3ccccc3)no2)CC1`, 7.47%; under `O=C1O[C@@H]2CN(Cc3ccccn3)C[C@@H]2N1CCCc1ccc(F)cc1`, -0.687%. In the case of `CCN(Cc1cnn(C)c1)C[C@H]1CC[C@@H](Cc2cccc(CN)c2)O1`, the cytotoxicity at 10 µM is -0.189%. Under `Cc1ccccc1CSc1nc(N)cc(N2CCCC(O)C2)n1` (stereo unspecified) stands -6.52%; under `Cc1c(CN2CCC(C(=O)O)(n3ccnc3)CC2)oc2ccccc12`, -4.86%. On to `Cc1ccc(C)c(C(=O)N2CCC3(CCC(=O)N(CC(N)=O)C3)CC2)c1`, for which the cytotoxicity at 10 µM is 17.7%. Regarding `Cc1cncc(C(=O)N2CCCC(O)(CO)C2)c1` (stereo unspecified), the cytotoxicity at 10 µM is 2.09%.

`CC(C)CCN1CC2(CCCN(C(=O)c3cscn3)C2)CCC1=O` (stereo unspecified): the cytotoxicity at 10 µM is -13.9%. Under `CN(CCO)Cc1nnc(C2CCN(C(=O)C(C)(C)C)CC2)n1C` stands 22.6%. On to `Cc1cccnc1CNCC1(O)CCCN(CC2CCCCC2)C1=O` (stereo unspecified), for which the cytotoxicity at 10 µM is -2.37%. `Cc1ccc(C(C)C(=O)N2CCCN(Cc3cscn3)CC2)cc1` (stereo unspecified): the cytotoxicity at 10 µM was -5.31%. Take `COc1ccc(C)cc1C(C)NC(=O)NCCCn1cncn1` (stereo unspecified): the cytotoxicity at 10 µM is 2.62%. On to `Cc1cc(C)c(CNC(=O)N2CCCC2C(N)=O)c(=O)[nH]1` (stereo unspecified), for which the cytotoxicity at 10 µM was -0.241%. As to `Cc1noc(C)c1CNc1cc(N2CCCC2CO)ncn1` (stereo unspecified), the cytotoxicity at 10 µM is 1.42%. For the compound `COc1ccc(OCCc2cc(C3CCN(CC(C)C)C3)n[nH]2)cc1` (stereo unspecified), the cytotoxicity at 10 µM came out at 1.97%. In the case of `Cc1nc(N2CCCC2)nc2c1CCN(Cc1ccco1)CC2`, the cytotoxicity at 10 µM is -6.52%.

Consider `CCc1ccc(NC(=O)N2C[C@@H]3C[C@H](C(=O)NC)[C@H](C2)O3)cc1`, for which the cytotoxicity at 10 µM came out at 5.4%. On to `Nc1ncccc1CN1C[C@H]2CC[C@@H](C1)N(CC1CC1)C2=O`, for which the cytotoxicity at 10 µM is -0.956%. Under `O=c1c2c[nH]c(N3CCCC3)nc-2cn1CCc1ccc(Cl)cc1` stands 11.9%.

Values taken from ChEMBL document CHEMBL4513216, “Probing the Open Global Health Chemical Diversity Library for Multistage-Active Starting Points for Next-Generation Antimalarials” (ACS Infect Dis, 2020).
